The results in this text go back to the array DNA melting data of Ke et al. (doi:10.1101/2024.01.08.574731).

Data set [1] can be described thus: melting temperature; fluorescence melt of hairpins on a sequencing array, two-state fit, raised by 9.35 °C to match UV melts. To be noted: sodium 0.088 M. Summed up:
(§1)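 Cy3 signals were normalised both to pre-quench Cy3 and to control constructs. They came from library hairpins carrying annealed Cy3 and quencher oligos on a sequenced MiSeq flow cell, imaged in 50 mM Na-HEPES pH 8.0, 25 mM NaCl, in 2.5 °C steps up to 60 °C. Bootstrapped two-state fits gave melting temperature and folding enthalpy, and four replicates were combined by inverse variance. Fitted temperatures were then raised by 9.35 °C to match UV melts.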

Data set [2] can be described thus: folding enthalpy; higher = less favourable; fluorescence melt of hairpins on a sequencing array, two-state fit. Conditions: sodium 0.088 M. In short, it runs like this:
as §1

For GCGACGGGAAACCGTTGC ((.((((....)))).)), the Tm in data set [1] amounted to 61 °C. Besides, the folding enthalpy in data set [2] was -40 kcal/mol.
Taken in the same sequence, the figures for CGGCAACGGAAACGTCCG (((..(((....)))))) were 39.2 °C and -13 kcal/mol.
Taken in the same sequence, the figures for GCGTGGTGACGC ((((....)))) were 55.1 °C and -17.3 kcal/mol.
For GCGTACGGAAACGCACAC (.((.((....)).)).), in data set [1], the Tm stood at 38.1 °C. The folding enthalpy in data set [2] is -12.6 kcal/mol.
Regarding GAACCAGGAAACTGGCTC ((.((((....)))).)), the Tm in data set [1] was determined as 39.6 °C. For the same sequence, the folding enthalpy in data set [2] is -21.8 kcal/mol.
Taken in the same sequence, the figures for GATCCGGGGACGGATC ((((((....)))))) were 61.9 °C and -41.6 kcal/mol.
For GTTACCGAAAGGTGGAAC ((((((....)))..))), the Tm in data set [1] is 28.1 °C. For the same sequence, the folding enthalpy in data set [2] was -10.2 kcal/mol.
Taken in the same sequence, the figures for GCGGGGCGAAAGCGGCGC (((..((....))..))) were 66.8 °C and -34.7 kcal/mol.
As for GTGGGTCGAAAGACACAC (((.(((....))).))), the Tm in data set [1] came out at 63.5 °C. Besides, in data set [2], the folding enthalpy is -47 kcal/mol.
Taken in the same sequence, the figures for GAAGAGGGAAACCTCTTC (((((((....))))))) were 55.3 °C and -33.5 kcal/mol.
On to GATCTCCGGGGAGATC ((((((....)))))), for which the Tm in data set [1] amounted to 55.7 °C. Further, the folding enthalpy in data set [2] is -43.9 kcal/mol.
Taken in the same sequence, the figures for GATCGTCTTCACGATC ((((((....)))))) were 53.4 °C and -45.7 kcal/mol.
Consider GATCAACGAAAGTTAATC (((.(((....))).))), for which, in data set [1], the Tm worked out at 27.8 °C. Besides, in data set [2], the folding enthalpy was -11.7 kcal/mol.
Taken in the same sequence, the figures for GATGTCGGAAACGATGTC ((..(((....)))..)) were 39.9 °C and -32.6 kcal/mol.
With GTAGAACGAAAGTTATAC (((.(((....))).))), in data set [1], the Tm was determined as 44.1 °C. The folding enthalpy in data set [2] is -33.9 kcal/mol.
GGCTACCCGAAAGGGGCC (((..(((....)))))): in data set [1], the Tm was 50.6 °C. In addition, in data set [2], the folding enthalpy was -18.9 kcal/mol.
Taken in the same sequence, the figures for CGAGAGAAATCTCG (((((....))))) were 47.5 °C and -23.9 kcal/mol.
Taken in the same sequence, the figures for GATCTGCGAAAGCAAATC (((.(((....))).))) were 36.5 °C and -18.4 kcal/mol.
GATGTCGGAAACGACGTC ((.((((....)))).)): the Tm in data set [1] is 54.1 °C. For the same sequence, the folding enthalpy in data set [2] was -31.3 kcal/mol.
Consider GCGTCCGAAAGGACCCGC ((((((....)))..))), for which, in data set [1], the Tm turned out to be 44.4 °C. Besides, in data set [2], the folding enthalpy was -11.4 kcal/mol.
As to GCCATACGAAAGTACGGC (((.(((....))).))), in data set [1], the Tm came out at 51.5 °C. Moreover, in data set [2], the folding enthalpy is -37 kcal/mol.
Taken in the same sequence, the figures for GACTATGGAAACATGGTC (((.(((....))).))) were 45.4 °C and -35.5 kcal/mol.
Taken in the same sequence, the figures for GCAGCGCGAAAGCGTCGC ((..(((....)))..)) were 57.1 °C and -17.5 kcal/mol.
Take GATCCAGGTGTGGATC ((((((....)))))): the Tm in data set [1] came out at 52 °C. The folding enthalpy in data set [2] was -44.8 kcal/mol.
GCGAGGCGAAAGCACCGC (((..((....))..))): in data set [1], the Tm is 61.8 °C. Moreover, the folding enthalpy in data set [2] was -22.8 kcal/mol.
Taken in the same sequence, the figures for GGGGTTACGAAAGTACCC (((..(((....)))))) were 51.4 °C and -22.8 kcal/mol.
Taken in the same sequence, the figures for GATCCTCTATAGGATC ((((((....)))))) were 51.9 °C and -40.8 kcal/mol.
Taken in the same sequence, the figures for GCACCCCGAAAGGGTTGC (((.(((....))).))) were 55.1 °C and -34.8 kcal/mol.
Regarding GATCTCATCCGAGATC ((((((....)))))), the Tm in data set [1] stood at 53.2 °C. Also, in data set [2], the folding enthalpy was -39.2 kcal/mol.
Take GTTTTGGGAAACCAAGAC ((.((((....)))).)): the Tm in data set [1] was determined as 39 °C. Also, in data set [2], the folding enthalpy is -24.6 kcal/mol.
As for GAACGCGAAAGCGAATTC ((((((....)))..))), the Tm in data set [1] is 28.8 °C. The folding enthalpy in data set [2] is -10.7 kcal/mol.
Taken in the same sequence, the figures for GTGGACGAAAGTCGACAC ((((((....)))..))) were 47.5 °C and -21.8 kcal/mol.
Taken in the same sequence, the figures for GTGAACCGAAAGGTCAC (((.(((....)))))) were 54.9 °C and -27.2 kcal/mol.
Taken in the same sequence, the figures for GTACCTCGAAAGAGTAC (((.(((....)))))) were 42.5 °C and -20.8 kcal/mol.
With GTCTACGAAAGTATTGAC ((((((....)))..))), the Tm in data set [1] was determined as 30.2 °C. In data set [2], the folding enthalpy is -19.5 kcal/mol.
Taken in the same sequence, the figures for GATTGCGAAAGCAGAATC ((((((....)))..))) were 35.4 °C and -13.8 kcal/mol.
Turning to GACGCACGAAAGTGTGTC (((.(((....))).))), the Tm in data set [1] is 61.8 °C. Moreover, the folding enthalpy in data set [2] is -45.6 kcal/mol.
